Measurements as given in ChEMBL document CHEMBL3763126, “Development of sigma-1 (σ1) receptor fluorescent ligands as versatile tools to study σ1 receptors” (Eur J Med Chem, 2016).

Tests used:
[1] = Displacement of [3H]-DTG from sigma 2 receptor in Wistar hannover rat liver membrane after 120 mins; type: cell membranes
Outline: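 Six to nine concentrations of test drug, two or three experiments in duplicate; IC50 for inhibition of specific binding, Ki from nonlinear curve fitting.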

[2] = target: T1, Sigma non-opioid intracellular receptor 1 (Homo sapiens, UniProt Q99720); assay: Displacement of 5-(Dimethylamino)-2-(6-((5-(4-(4-methylpiperidin-1-yl)butyl)-5,6,7,8-tetrahydronaphthalen-2-yl)oxy)hexyl)isoindoline-1,3-dione from sigma 1 receptor (unknown origin) expressed in MCF7 after 75 mins by flow cytometry
[3] = target: T1, Sigma non-opioid intracellular receptor 1; assay: Displacement of 5-(Dimethylamino)-2-{6-[(5-(4-(4-methylpiperidin-1-yl)butyl)naphthalen-2-yl)oxy]hexyl}isoindole-1,3-dione from sigma 1 receptor (unknown origin) expressed in MCF7 cells after 75 mins by flow cytometry
[4] = target: Sigma non-opioid intracellular receptor 1 (Cavia porcellus, UniProt Q60492); assay: Displacement of [3H]-pentazocine from sigma 1 receptor in guinea pig brain membrane after 120 mins; type: cell membranes
Outline: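 IC50 from six to nine drug concentrations, two or three experiments with duplicate samples; Ki obtained by nonlinear curve fitting.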

Chain of Sigma non-opioid intracellular receptor 1 (Cavia porcellus, UniProt Q60492) (Q60492 whole entry): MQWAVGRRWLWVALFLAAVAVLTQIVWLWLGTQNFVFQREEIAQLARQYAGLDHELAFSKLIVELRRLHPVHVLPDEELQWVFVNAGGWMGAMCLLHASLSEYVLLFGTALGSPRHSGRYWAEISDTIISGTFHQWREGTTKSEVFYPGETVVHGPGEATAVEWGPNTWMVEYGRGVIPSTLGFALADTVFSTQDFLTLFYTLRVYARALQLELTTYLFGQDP
T1 sequence (Q99720 whole entry): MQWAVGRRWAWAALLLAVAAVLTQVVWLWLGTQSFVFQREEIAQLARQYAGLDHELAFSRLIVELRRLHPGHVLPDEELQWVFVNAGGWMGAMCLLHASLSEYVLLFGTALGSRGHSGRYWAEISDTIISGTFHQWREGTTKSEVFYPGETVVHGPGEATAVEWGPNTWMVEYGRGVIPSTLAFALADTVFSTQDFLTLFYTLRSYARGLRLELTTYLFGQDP

Row | SMILES | Ki [1] [nM] | IC50 [2] [nM] | IC50 [3] [nM] | Ki [4] [nM]
1 | COc1ccc2c(CCCCN3CCC(C)CC3)cccc2c1 | 17.9 | 15.5 | 10.6 | 
2 | COc1ccc2c(c1)CCCC2CCCCN1CCC(C)CC1 (stereo not drawn) | 48.7 | 11.3 | 12.1 | 1.01
3 | COc1cc2c(cc1OC)CN(CCCN1CCc3c(OC)cccc3C1=O)CC2 | 4.24 |  |  | 
4 | CC1CCN(CCCCc2cccc3cc(OCCCCCCN4C(=O)c5ccc(N(C)C)cc5C4=O)ccc23)CC1 | 45.6 |  |  | 5.2
5 | CC1CCN(CCCCC2CCCc3cc(OCCCCCCN4C(=O)c5ccc(N(C)C)cc5C4=O)ccc32)CC1 (stereo not drawn) | 48.3 |  |  | 3.61
6 | COc1cccc2c1CCCC2CCC(=O)N1CCN(C2CCCCC2)CC1 (stereo not drawn) | 179 |  |  | 
